Measured values from ChEMBL document CHEMBL1122292, “Aza analogues of lucanthone: synthesis and antitumor and bactericidal properties” (J Med Chem, 1983).

Experiments:
Type in all cases: functional, organism-based
Staphylococcus aureus [1] = test: In vitro antibiotic activity against Staphylococcus aureus ATCC 6358P at 3.6E-8 mol dose; +/- symbol indicates slightly positive result.
Procedure, shortened: (§1)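 Compounds were dissolved in ethyl alcohol at 3–5 × 10⁻⁶ mol/mL. Aliquots of 5, 10 or 20 μL were applied to 6-mm filter disks and dried under a light nitrogen stream. The disks were laid on an agar overlay inoculated with the test organism and incubated at 37 °C for 24 h. Inhibition-zone diameters were then measured.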

Escherichia coli = test: In vitro antibiotic activity against Escherichia coli ATCC 10536 at 7.2E-8 mol dose; ++ symbol indicates slight constraint, transient positive result.; procedure, shortened: as §1
Candida albicans [2] = test: In vitro antibiotic activity against Candida albicans at 1.8E-8 mol dose; - symbol indicates negative result.; procedure, shortened: as §1
Staphylococcus aureus [3] = test: In vitro antibiotic activity against Staphylococcus aureus ATCC 6358P at 1.8E-8 mol dose; +/- symbol indicates slightly positive result.; procedure, shortened: as §1
Candida albicans [4] = test: In vitro antibiotic activity against Candida albicans at 7.2E-8 mol dose; - symbol indicates negative result.; procedure, shortened: as §1
Bacillus subtilis = test: In vitro antibiotic activity against Bacillus subtilis ATCC 6633 at 1.8E-8 mol dose; - symbol indicates negative result.; procedure, shortened: as §1
Candida albicans [5] = test: In vitro antibiotic activity against Candida albicans at 3.6E-8 mol dose; - symbol indicates negative result.; procedure, shortened: as §1
Staphylococcus aureus [6] = test: In vitro antibiotic activity against Staphylococcus aureus ATCC 6358P at 7.2E-8 mol dose; +/- symbol indicates slightly positive result.; procedure, shortened: as §1

CCN(CC)CCCNc1nc(C)cc2nc3ccccc3c(O)c12
Antibiotic activity (Staphylococcus aureus [1]): +/-
Antibiotic activity (Escherichia coli): slight constraint, transient positive result
Antibiotic activity (Candida albicans [2]): Negative result
Antibiotic activity (Staphylococcus aureus [3]): +/-
Antibiotic activity (Candida albicans [4]): Negative result
Antibiotic activity (Bacillus subtilis): Negative result
Antibiotic activity (Candida albicans [5]): Negative result
Antibiotic activity (Staphylococcus aureus [6]): +/-
